Compound activity as filed in PubChem.
EBI2 antag – EBI2 receptor antagonists, beta-arrestin recruitment, primary screen, cell-based, luminescence, 7a,25-OHC stimulation, uHTS; 7a,25-OHC stimulated; inhibition, % at 5 µM; 0.81% of 360,000 active; in the data active = inhibition above about 38%;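 also: enzyme fragment complementation signal reports receptor beta-arrestin coupling in cells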
Target sequence (P32249 whole entry, looked up, the tested form may be a part): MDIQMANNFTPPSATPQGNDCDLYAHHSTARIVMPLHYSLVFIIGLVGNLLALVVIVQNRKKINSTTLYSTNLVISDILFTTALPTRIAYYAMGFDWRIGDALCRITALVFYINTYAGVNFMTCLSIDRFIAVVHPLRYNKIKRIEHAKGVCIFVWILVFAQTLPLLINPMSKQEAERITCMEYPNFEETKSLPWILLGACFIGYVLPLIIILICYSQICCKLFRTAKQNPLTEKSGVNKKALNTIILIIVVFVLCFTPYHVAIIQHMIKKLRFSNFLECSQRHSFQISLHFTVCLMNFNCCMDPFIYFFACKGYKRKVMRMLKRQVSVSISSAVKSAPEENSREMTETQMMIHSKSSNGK
NR3A LBD binder – binders of NR3A ligand-binding domain, primary screen, biophysical, differential scanning fluorimetry, uHTS; 2.5% of 340,000 active; Glutamate receptor ionotropic, NMDA 3A (GRIN3A) ligand-binding domain; NR3A LBD differential scanning fluorimetry, Tm shift; 0% = protein alone, 100% = glycine-bound protein; AID 1259313, 2017; Tm shift relative to glycine control, % at 25 µM;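 active = melting temperature shift of at least 10% of the positive control shift, at one fixed dose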
MPTP block – mitochondrial permeability transition pore inhibitors, primary screen, biochemical, isolated mouse mitochondria, absorbance; Ca2+ swelling absorbance, 30 min; inhibition, % at 10 µM; AID 602449, 2012; 1.4% of 360,000 active;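 active = inhibition of 50% or more, scaled per plate between neutral and stimulator controls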
SENP1 FRET inh – human SENP1 catalytic domain inhibitors, primary screen, biochemical, FRET, uHTS | inhibition, % at 10 µM | AID 624204, 2012 | recombinant SENP1 catalytic domain, CyPet-SUMO1-YPet FRET cleavage | Sentrin-specific protease 1 (Homo sapiens), Q9P0U3 | 0.21% of 360,000 active;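 active = inhibition at least 30% at 10 µM, raw YFP signal under a set limit, fluorescence ratio 0.5 to 1.5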
Target sequence (Q9P0U3 419-644 limits assumed): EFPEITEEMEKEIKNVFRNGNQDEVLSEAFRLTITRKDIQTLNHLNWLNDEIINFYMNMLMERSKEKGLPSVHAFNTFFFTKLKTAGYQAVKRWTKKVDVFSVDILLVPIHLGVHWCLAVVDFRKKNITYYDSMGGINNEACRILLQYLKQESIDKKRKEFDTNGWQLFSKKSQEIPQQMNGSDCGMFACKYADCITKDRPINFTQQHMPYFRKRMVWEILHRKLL
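Material: hSENP1 catalytic domain, recombinant; medium: Tris pH 8 with BME, BSA, NP40 and catalase; compound: single concentration of 10 µM compound, 0.5% DMSO final; technique: FRET read of cyan and yellow fluorescence; timing: 50 min enzyme reaction, room temperature, light-protected; reagent: SFCypet-SUMO1-SFYpet substrate at 25 nM; control set: no-enzyme low, enzyme-DMSO high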
EBI2 antag conf – EBI2 antagonist hit retest, beta-arrestin, confirmation, cell-based, single concentration, luminescence, 7a,25-OHC stimulation; shares compounds with EBI2 antag; 7a,25-OHC antagonism; inhibition, % at 5 µM; 29% of 2,400 active;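 active = inhibition of at least 50%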
EBI2 agonist – EBI2 agonist activity of antagonist hits, confirmation, counter-screen for EBI2 antagonist project, cell-based, single concentration, agonist mode, luminescence. activation, % at 5 µM. EBI2-expressing cells, 60 min; 0% vehicle, 100% 7α,25-dihydroxycholesterol control. shares compounds with EBI2 antag. 2,400 tested, under 10 active. AID 652000, 2013;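 active = activation of at least 50%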
bGal counter – E. coli beta-galactosidase enzyme inhibition, confirmation, counter-screen for EBI2 antagonist project, biochemical, luminescence, single concentration. shares compounds with EBI2 antag. purified beta-galactosidase, luminescent Galacton Star, 15 min. inhibition, % at 5 µM. 1% of 2,400 active. AID 652176, 2013;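 active = replicate-average signal at least 3 plate SD below neutral wells, shown as high inhibition, flagging enzyme-inhibiting false positives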;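 also: higher means stronger loss of beta-gal luminescence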
A number is an active result; 0 = inactive; - = no result shown. In the library only some 4.4% were active in any assay of this set; here they are far more common.

SMILES	EBI2 antag	NR3A LBD binder	MPTP block	SENP1 FRET inh	EBI2 antag conf	EBI2 agonist	bGal counter
COc1ccccc1NC(=S)Nc1ccccc1F	0	0	0	0	-	-	-
COc1ccc(OCC(=O)Nc2ccc(N3CCOCC3)cc2)cc1	84.1	0	0	0	78.8	0	0
Cc1ccc(C(=O)Nc2cccc(C(F)(F)F)c2)cc1NC(=O)c1c[nH]c2cc(C(F)(F)F)ccc2c1=O	0	0	0	0	-	-	-
COc1cc(NS(=O)(=O)c2c(C)[nH]c(C)c2C(=O)N2CCCC2)cc(OC)c1OC	0	0	0	0	-	-	-
Cc1ccc(CCN2CC(C(=O)NC(C)C)CC2=O)cc1 (centres undefined)	0	0	0	0	-	-	-
COc1ccc(CCNC(=O)C23CN(Cc4ccccc4)CC2C(c2ccc([N+](=O)[O-])cc2)=NO3)cc1 (centres undefined)	61	0	0	0	0	0	0
O=C(/C=C/c1ccccc1)N1CCC(Cc2ccccc2)CC1	90	0	0	0	77	0	0
COc1ccc(/C=C(\C#N)C(=O)Nc2cc(S(=O)(=O)N3CCOCC3)ccc2N2CCCC2)cc1	80	0	0	0	84	0	0
Cc1[nH]c2ccccc2c1C(=O)CSC(=S)N1CCN(C)CC1	0	0	0	0	-	-	-
CCCN(CCC)c1cc(Cl)nc(N)n1	0	0	0	0	-	-	-
O=C(Nc1cc(C(F)(F)F)ccc1N1CCOCC1)c1ccc2ccccc2n1	44	0	0	0	0	0	0
O=C(N[C@@H](Cc1ccccc1)C(=O)NCCc1c[nH]c2ccccc12)c1ccco1	57	0	0	0	0	0	0
CN(C)S(=O)(=O)c1ccc(C(=O)NCC(=O)N/N=C/c2ccccc2Cl)cc1	71.9	0	0	0	0	0	0
Cc1cccc(C(=O)Nc2nnc(S(=O)(=O)N(C)Cc3ccco3)s2)c1	0	0	0	0	-	-	-
Cc1ccc2oc(-c3cccc(N)c3)nc2c1	0	0	0	0	-	-	-
COc1cccc(-c2cc(C(=O)N3CCN(Cc4ccc5c(c4)OCO5)CC3)on2)c1	70.2	0	0	0	54.0	0	0
O=C(Cc1ccc(Cl)cc1)Nc1cccc(-c2nnc(-c3ccco3)o2)c1	71	0	0	0	0	0	0
Cc1cc(NC(=O)CSCC(=O)Nc2cc(C(F)(F)F)ccc2N2CCCC2)no1	0	0	0	0	-	-	-
CCn1cc(C(=O)N[C@@H](CCSC)C(=O)NCCCn2ccnc2)c(=O)c2cc3c(cc21)OCO3	0	0	0	0	-	-	-
CC(C)C[C@@H](CN1CCC[C@@H]1CN1C(=S)NC[C@@H]1Cc1ccccc1)N1C[C@H](Cc2ccc(O)cc2)N(CC2CCCCC2)C1=S	0	-	0	0	-	-	-
CN(C)C(=S)Nc1ccc(S(=O)(=O)N2CCCCC2)cc1	0	0	0	0	-	-	-
CCOC(=O)c1c(NC(=O)c2cccc(N3C(=O)CCC3=O)c2)sc2c1CCN(CC)C2	0	0	0	0	-	-	-
COc1ccc(-c2c(C)nn3c(C)cc(C)nc23)cc1	0	0	0	0	-	-	-
CCOc1ccc(NC(=S)Nc2cc(-c3ccccc3)[nH]n2)cc1	42	14	0	0	0	0	0
O=C(N/N=C/c1cccnc1)c1cccc(Cl)c1	0	0	0	0	-	-	-
SMILES	EBI2 antag	NR3A LBD binder	MPTP block	SENP1 FRET inh	EBI2 antag conf	EBI2 agonist	bGal counter
CC(C)C[C@@H](CN1CCC[C@@H]1CN1C(=S)NC[C@@H]1Cc1ccccc1)N1C[C@H](Cc2ccc(O)cc2)N(CC2CCCCCC2)C1=S	58.1	-	0	0	0	0	0
C/C(=N\N=C(/N)SC1CC(=O)N(c2ccccc2)C1=O)c1cccs1 (centres undefined)	0	0	0	0	-	-	-
CC(=O)Nc1ccc(CN2CCC(n3nccc3NC(=O)CCc3ccccc3)CC2)cc1	0	0	0	0	-	-	-
COc1ccc(/C=C/C(=O)Nc2ccc(-n3nncc3-c3ccccc3)cc2)cc1OC	61	0	0	0	0	0	0
Cc1cc(C(=O)CSc2nnc(-c3ccco3)o2)c(C)n1-c1ccc2c(c1)OCCO2	0	0	0	0	-	-	-
CCC(C(=O)NCc1ccco1)N(C(=O)CNS(=O)(=O)c1ccc(C)cc1)c1ccccc1F (centres undefined)	0	0	0	0	-	-	-
O=c1[nH]c(CN2CCN(S(=O)(=O)/C=C/c3ccccc3)CC2)nc2cc(Cl)ccc12	71	0	0	0	0	0	0
COc1ccc(N=C2C(=Nc3ccc(OC)cc3)N(c3ccc(OC)cc3)C(=S)N2c2ccccc2)cc1	64	0	0	0	0	0	0
O=C(/C=C/c1ccc(Br)cc1)NCc1cccs1	65	0	0	0	0	0	0
CCc1cccc2c1NC(=O)C21N2CCCC2C(C(=O)c2ccc3ccccc3c2)C12C(=O)Nc1ccccc12 (centres undefined)	55.5	0	0	0	0	0	0
CC(C)c1ccc(/C=C(/C#N)c2nnc(NC(=O)c3ccccc3)s2)cc1	0	0	0	0	-	-	-
COc1ccc2cc(C(=O)N3CCN(Cc4ccc5c(c4)OCO5)CC3)[nH]c2c1	85.6	0	0	0	58.9	0	0
CCN1CCN(c2nc(N)c([N+](=O)[O-])c(Nc3ccc(C)cc3)n2)CC1	0	0	0	0	-	-	-
CCS(=O)(=O)N1CCN(C(=O)c2ccc(-c3ccccc3)cc2)CC1	83	0	0	0	56	0	0
Cc1ccccc1OCC(O)CN1CCN(CCN2C(=O)c3cccc4cccc(c34)C2=O)CC1 (centres undefined)	0	0	0	0	-	-	-
Cc1ccc(/C=C/C(=O)c2c(C)nc3ccccn23)cc1	0	0	0	0	-	-	-
CCN(CC)S(=O)(=O)c1ccc(N2CCCCC2)c(NC(=O)/C(C#N)=C/c2ccc(OC)cc2)c1	42	0	0	0	0	0	0
COc1ccc(NC(=O)CSc2nnc3ccc(-c4ccccn4)nn23)cc1OC	0	0	0	0	-	-	-
Cc1ccccc1NC(=O)C1CCN(C(=O)N2CCOc3ccccc32)CC1	0	0	0	0	-	-	-
O=C(c1cc2c(ccc3ccccc32)o1)N1CCCCC1	51	0	0	0	0	0	0
CC12CN3CC(C)(CN(C1)C3c1ccc3c(c1)OCO3)C2O (centres undefined)	0	0	0	0	-	-	-
